Experimental data taken from ChEMBL document CHEMBL4038284, “Synthesis of novel quinoline-based 4,5-dihydro-1H-pyrazoles as potential anticancer, antifungal, antibacterial and antiprotozoal agents” (Eur J Med Chem, 2017).
Converted amounts (≈) assume the structure as drawn.

What was measured:
Klebsiella pneumoniae [1] = test: Antibacterial activity against ESBL positive Klebsiella pneumoniae ATCC 700603 after 24 hrs by resazurin dye based microdilution assay; type: functional; settings: Klebsiella pneumoniae, 700603, 24 h
Outline: (§1)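 MIC taken as the lowest concentration giving visible inhibition and/or by resazurin (1 mg/mL). Gentamicin was the control. Run in duplicate, repeated at least three times.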

Klebsiella pneumoniae [2] = test: Antibacterial activity against carbapenemase positive Klebsiella pneumoniae BAA 1705 after 24 hrs by resazurin dye based microdilution assay; type: functional; settings: BAA 1705, 24 h; outline: as §1
Leishmania panamensis = test: Antileshmanial activity against EpiR/GFP fused Leishmania panamensis MHOM/CO/87/UA140 intracellular amastigotes infected in human […] cells after 72 hrs by flow cytometric method; type: functional, cell-based; settings: MHOM/CO/87/UA140, 72 h
Outline: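 PMA-treated U-937 cells (3 × 10^5 cells/mL) infected with stationary-phase GFP L. panamensis promastigotes (15:1), 3 h at 34 °C, then washed. After 24 h, compounds added at 50, 12.5, 3.125 and 0.78 µg/mL for 72 h at 37 °C. EC50 by Probit; triplicate, two experiments.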

Candida albicans [3] = test: Antifungal activity against Candida albicans ATCC 10231 incubated for 48 hrs under dark condition by broth microdilution method; type: functional; settings: ATCC 10231, 48 h
Outline: (§2)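 CLSI M27-A3 broth microdilution in RPMI-1640, DMSO ≤1%, compounds at 250-0.98 µg/mL final. Inoculum 1-5 × 10^3 CFU/mL. Incubated 48 h at 30 °C in a moist dark chamber, read at OD405. MIC80 and MIC50 taken from % inhibition dose-response curves (mean ± SEM, triplicate). Amphotericin B was the positive control.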

Cryptococcus neoformans [4] = test: Antifungal activity against Cryptococcus neoformans ATCC 32264 incubated for 48 hrs under dark condition by broth microdilution method; type: functional; settings: ATCC 32264, 48 h; outline: as §2
Candida albicans [5] = test: Growth inhibition of Candida albicans ATCC 10231 at 250 ug/ml incubated for 48 hrs under dark condition by broth microdilution method relative to control; type: functional; settings: ATCC 10231, 48 h, read-out: GI
Outline: (§3)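 CLSI M27-A3 broth microdilution in RPMI-1640, DMSO ≤1%. Inoculum 1-5 × 10^3 CFU/mL. Incubated 48 h at 30 °C, dark. % inhibition = 100 − (OD405 test − sterility control)/(OD405 growth control − sterility control), with growth and sterility control wells. Triplicate.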

Candida albicans [6] = test: Growth inhibition of Candida albicans ATCC 10231 at 125 ug/ml incubated for 48 hrs under dark condition by broth microdilution method relative to control; type: functional; settings: ATCC 10231, 48 h, read-out: GI; outline: as §3
Candida albicans [7] = test: Growth inhibition of Candida albicans ATCC 10231 at 62.5 ug/ml incubated for 48 hrs under dark condition by broth microdilution method relative to control; type: functional; settings: ATCC 10231, 48 h, read-out: GI; outline: as §3
Candida albicans [8] = test: Growth inhibition of Candida albicans ATCC 10231 at 31.25 ug/ml incubated for 48 hrs under dark condition by broth microdilution method relative to control; type: functional; settings: ATCC 10231, 48 h, read-out: GI; outline: as §3
Candida albicans [9] = test: Growth inhibition of Candida albicans ATCC 10231 at 15.62 ug/ml incubated for 48 hrs under dark condition by broth microdilution method relative to control; type: functional; settings: ATCC 10231, 48 h, read-out: GI; outline: as §3
Candida albicans [10] = test: Growth inhibition of Candida albicans ATCC 10231 at 7.8 ug/ml incubated for 48 hrs under dark condition by broth microdilution method relative to control; type: functional; settings: ATCC 10231, 48 h, read-out: GI; outline: as §3
Candida albicans [11] = test: Growth inhibition of Candida albicans ATCC 10231 at 3.4 ug/ml incubated for 48 hrs under dark condition by broth microdilution method relative to control; type: functional; settings: ATCC 10231, 48 h, read-out: GI
Cryptococcus neoformans [12] = test: Growth inhibition of Cryptococcus neoformans ATCC 32264 at 250 ug/ml incubated for 48 hrs under dark condition by broth microdilution method relative to control; type: functional; settings: ATCC 32264, 48 h, read-out: GI; outline: as §3
Cryptococcus neoformans [13] = test: Growth inhibition of Cryptococcus neoformans ATCC 32264 at 125 ug/ml incubated for 48 hrs under dark condition by broth microdilution method relative to control; type: functional; settings: ATCC 32264, 48 h, read-out: GI; outline: as §3
Cryptococcus neoformans [14] = test: Growth inhibition of Cryptococcus neoformans ATCC 32264 at 62.5 ug/ml incubated for 48 hrs under dark condition by broth microdilution method relative to control; type: functional; settings: ATCC 32264, 48 h, read-out: GI; outline: as §3
Cryptococcus neoformans [15] = test: Growth inhibition of Cryptococcus neoformans ATCC 32264 at 31.25 ug/ml incubated for 48 hrs under dark condition by broth microdilution method relative to control; type: functional; settings: ATCC 32264, 48 h, read-out: GI; outline: as §3
Cryptococcus neoformans [16] = test: Growth inhibition of Cryptococcus neoformans ATCC 32264 at 15.62 ug/ml incubated for 48 hrs under dark condition by broth microdilution method relative to control; type: functional; settings: ATCC 32264, 48 h, read-out: GI; outline: as §3
Cryptococcus neoformans [17] = test: Growth inhibition of Cryptococcus neoformans ATCC 32264 at 7.8 ug/ml incubated for 48 hrs under dark condition by broth microdilution method relative to control; type: functional; settings: ATCC 32264, 48 h, read-out: GI; outline: as §3
Cryptococcus neoformans [18] = test: Growth inhibition of Cryptococcus neoformans ATCC 32264 at 3.4 ug/ml incubated for 48 hrs under dark condition by broth microdilution method relative to control; type: functional; settings: ATCC 32264, 48 h, read-out: GI
Staphylococcus aureus [19] = test: Antibacterial activity against methicillin-sensitive Staphylococcus aureus ATCC 25923 after 24 hrs by resazurin dye based microdilution assay; type: functional; settings: ATCC 25923, 24 h; outline: as §1
Staphylococcus aureus [20] = test: Antibacterial activity against methicillin-resistant Staphylococcus aureus ATCC 43300 after 24 hrs by resazurin dye based microdilution assay; type: functional; settings: ATCC 43300, 24 h
Outline: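 Broth microdilution in Mueller Hinton broth, inoculum 5 × 10^5 – 8 × 10^5. Compound stocks diluted in MHB with 5% DMSO and 0.1% Tween 80. Incubation 24 h at 35-37 °C. MIC is the lowest concentration with visible growth inhibition and/or by resazurin (1 mg/mL) read-out. Gentamicin as control. Run in duplicate, replicated at least three times.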

Staphylococcus aureus [21] = test: Antibacterial activity against vancomycin-intermediate Staphylococcus aureus after 24 hrs by resazurin dye based microdilution assay; type: functional; outline: as §1
Escherichia coli = test: Antibacterial activity against Escherichia coli ATCC 25922 after 24 hrs by resazurin dye based microdilution assay; type: functional; settings: ATCC 25922, 24 h; outline: as §1
Pseudomonas aeruginosa = test: Antibacterial activity against Pseudomonas aeruginosa ATCC 27853 after 24 hrs by resazurin dye based microdilution assay; type: functional; settings: ATCC 27853, 24 h; outline: as §1
Neisseria gonorrhoeae = test: Antibacterial activity against beta lactamase positive Neisseria gonorrhoeae ATCC 31426 by oxidase test; type: functional
Outline: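 Agar dilution MIC on GC agar with 1% isovitalex containing increasing compound concentrations. Plates inoculated with about 1×10^4 CFU (5 µL). MIC is the lowest concentration that inhibited growth, with growth confirmed by oxidase test. Run in duplicate, repeated at least three times.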

Plasmodium falciparum = test: Antiplasmodial activity against chloroquine-sensitive Plasmodium falciparum 3D7 assessed as reduction in parasitic LDH activity after 48 hrs by Malstat reagent based […] method; type: functional; settings: 3D7, 48 h
Outline: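 Unsynchronized P. falciparum 3D7 at 0.5% parasitemia and 1% hematocrit in RPMI with 3% Albumax II. Exposed to 100, 25, 6.25 and 1.56 µg/mL for 48 h at 37 °C under 90% N2/5% CO2/5% O2. After three freeze-thaw cycles, LDH measured with Malstat and NBT/PES, 1 h in the dark, read at 650 nm. IC50 by Probit; triplicate, ≥2 experiments.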

U-937 = test: Cytotoxicity against human U937 cells after 72 hrs by MTT assay; type: cell-based; settings: u-937, 72 h
Outline: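 Exponentially growing U-937 at 1 × 10^5 cells/mL in RPMI-1640 with 10% FBS were exposed to 200, 50, 12.5 and 3.125 µg/mL for 72 h at 37 °C, 5% CO2. MTT for 3 h, stopped with isopropanol/SDS, formazan read at 570 nm, blank-corrected. LC50 by Probit from % viability against untreated cells. Triplicate, at least two independent experiments.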

Trypanosoma cruzi = test: Antitrypanosomal activity against Trypanosoma cruzi Tulahuen intracellular amastigote harboring LacZ infected in human U937 cells after 72 hrs by CPRG/Nonidet reagent based spectrophotometric method; type: functional, cell-based; settings: U-937, 72 h
Outline: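 U-937 cells at 2.5 × 10^5 cells/mL in RPMI-1640 with 10% serum and 0.1 µg/mL PMA were infected with β-galactosidase-transfected Tulahuen epimastigotes at 5 parasites per cell. Infected cells were exposed to 50, 12.5, 3.125 and 0.78 µg/mL for 72 h. CPRG (100 uM) and 0.1% Nonidet P-40 were added for 3 h, read at 570 nm. EC50 by Probit. Triplicate, at least two experiments; benznidazole as reference.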

SMILES	MIC (Klebsiella pneumoniae [1])	MIC (Klebsiella pneumoniae [2])	EC50 (Leishmania panamensis)	MIC50 (Candida albicans [3])	MIC80 (Candida albicans [3])	MIC50 (Cryptococcus neoformans [4])	MIC80 (Cryptococcus neoformans [4])	inhibition of growth at 250 µg/mL (Candida albicans [5])	inhibition of growth at 125 µg/mL (Candida albicans [6])	inhibition of growth at 62.5 µg/mL (Candida albicans [7])	inhibition of growth at 31.25 µg/mL (Candida albicans [8])	inhibition of growth at 15.62 µg/mL (Candida albicans [9])	inhibition of growth at 7.8 µg/mL (Candida albicans [10])	inhibition of growth at 3.4 µg/mL (Candida albicans [11])	inhibition of growth at 250 µg/mL (Cryptococcus neoformans [12])	inhibition of growth at 125 µg/mL (Cryptococcus neoformans [13])	inhibition of growth at 62.5 µg/mL (Cryptococcus neoformans [14])	inhibition of growth at 31.25 µg/mL (Cryptococcus neoformans [15])	inhibition of growth at 15.62 µg/mL (Cryptococcus neoformans [16])	inhibition of growth at 7.8 µg/mL (Cryptococcus neoformans [17])	also measured
O=C(/C=C/c1cccc(Nc2ccnc3cc(Cl)ccc23)c1)c1ccccc1	> 1000 µg/mL	> 1000 µg/mL	2.54 µg/mL (≈ 6.6 µM)	≥ 250 µg/mL	≥ 250 µg/mL	31.2 µg/mL (≈ 81.2 µM)	62.5 µg/mL (≈ 162 µM)	43.5%	36.7%	36.2%	31.7%	27.7%	25.2%	21.5%	100%	89.5%	80.8%	52.5%	32.3%	25.6%	inhibition of growth at 3.4 µg/mL (Cryptococcus neoformans [18]): 17.9%; MIC (Staphylococcus aureus [19]): > 1000 µg/mL; MIC (Staphylococcus aureus [20]): > 1000 µg/mL; MIC (Staphylococcus aureus [21]): > 1000 µg/mL; MIC (Escherichia coli): > 1000 µg/mL; MIC (Pseudomonas aeruginosa): > 1000 µg/mL; MIC (Neisseria gonorrhoeae): > 1000 µg/mL; EC50 (Plasmodium falciparum): 10.3 µg/mL (≈ 26.7 µM); LC50 (U-937): 1.5 µg/mL (≈ 3.9 µM); EC50 (Trypanosoma cruzi): > 0.8 µg/mL
COc1cc(C2=NN(C=O)C(c3cccc(Nc4ccnc5cc(Cl)ccc45)c3)C2)cc(OC)c1OC (stereo not given)	> 1000 µg/mL	> 1000 µg/mL	6.79 µg/mL (≈ 13.1 µM)	≥ 250 µg/mL	≥ 250 µg/mL	≥ 250 µg/mL	≥ 250 µg/mL	43.9%	26.7%	23.7%	19.7%	19.6%	5.72%	5.34%	0%	0%	0%	0%	0%	0%	inhibition of growth at 3.4 µg/mL (Cryptococcus neoformans [18]): 0%; MIC (Staphylococcus aureus [19]): > 1000 µg/mL; MIC (Staphylococcus aureus [20]): > 1000 µg/mL; MIC (Staphylococcus aureus [21]): > 1000 µg/mL; MIC (Escherichia coli): > 1000 µg/mL; MIC (Pseudomonas aeruginosa): > 1000 µg/mL; MIC (Neisseria gonorrhoeae): > 1000 µg/mL; EC50 (Plasmodium falciparum): 24.3 µg/mL (≈ 47 µM); LC50 (U-937): 17.4 µg/mL (≈ 33.7 µM); EC50 (Trypanosoma cruzi): 7.22 µg/mL (≈ 14 µM)
